Experiments:
Rattus norvegicus [1] = assay: Motor activity with reserpine pretreatment at dose 7.0 umol/kg; format: functional
Summary of the method: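 Test drug dissolved in saline, given sc in the neck (n = 4). Rats placed singly in motility meter cages immediately after dosing. Motor activity recorded as accumulated counts over 0–30 min and compared with controls.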

Rattus norvegicus [2] = species: Rattus norvegicus; assay: Half-maximal decrease of DOPA accumulation upon reserpine pretreatment in the corpus striatum of rat brain; format: functional
Rattus norvegicus [3] = assay: Motor activity with reserpine pretreatment at dose 265 umol/kg; format: functional
Rattus norvegicus [4] = species: Rattus norvegicus; assay: Half-maximal decrease of DOPA accumulation upon reserpine pretreatment in the limbic system of rat brain; format: functional
Rattus norvegicus [5] = assay: Half-maximal decrease of DOPA accumulation (no reserpine pretreatment) in the limbic system of rat brain at dose 0.8 uM/kg; format: functional; set-up: scale not given: the % may be the effect or the level left
Summary of the method: (§1)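 Male Sprague-Dawley rats (200-300 g), not pretreated, received the drug sc in the neck, dissolved in saline. NSD 1015 (100 mg/kg) followed 35 min later. Dopa accumulation was measured in limbic and striatal portions. […] Statistics by Student's t test.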

Rattus norvegicus [6] = assay: Motor activity with reserpine pretreatment at dose 13 uM/kg; format: functional
Rattus norvegicus [7] = assay: (§2) Effect on DOPAC level in limbic system of rat brain at a dose of 27 uM/kg sc 60 min before death; format: functional, organism-based
Summary of the method: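 Male Sprague-Dawley rats (200-300 g) got a single sc dose of 27 μmol/kg, dissolved in saline. They were killed 60 min later. DOPAC and HVA were measured by HPLC in limbic and striatal brain portions. Values are percent of control means ± standard error of the mean.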

Rattus norvegicus [8] = species: Rattus norvegicus; assay: High dose of compound giving significant reduction and increase in motor activity without pretreatment was determined; motor activity 230% of control was observed at the highest dose; format: functional
Summary of the method: (§3)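 Non-pretreated male Sprague-Dawley rats received the compound sc in the neck (n = 4). They were placed singly in test cages and put into motility meters 5 min later. Motor activity was recorded over 5-35 min. The dose reported is the lowest giving a significant reduction or increase in activity, expressed as percent of controls.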

Rattus norvegicus [9] = assay: Effect on HVA level in rat brain striatum regions at a dose of 27 uM/kg sc 60 min before death; format: functional, organism-based
Summary of the method: (§4)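 They were killed 60 min later. DOPAC and HVA were measured by HPLC in limbic and striatal brain portions. Values are percent of control means ± standard error of the mean.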

Rattus norvegicus [10] = species: Rattus norvegicus; assay: Low dose of compound giving significant reduction and increase in motor activity without pretreatment was determined; motor activity 75% of control was observed at the lowest dose; format: functional; summary of the method: as §3
Rattus norvegicus [11] = assay: Effect on DOPAC level in rat brain striatum regions at a dose of 27 uM/kg sc 60 min before death; format: functional, organism-based; summary of the method: as §4
Rattus norvegicus [12] = assay: Effect on HVA level in rat brain limbic regions at a dose of 27 uM/kg sc 60 min before death; format: functional, organism-based; summary of the method: as §4
Rattus norvegicus [13] = assay: Half-maximal decrease of DOPA accumulation (no reserpine pretreatment) in the striatum of rat brain at dose 0.8 uM/kg; format: functional; set-up: scale not given: the % may be the effect or the level left; summary of the method: as §1
Rattus norvegicus [14] = assay: Motor activity with reserpine pretreatment at dose 53 uM/kg; format: functional
Rattus norvegicus [15] = assay: as §2; format: functional, organism-based; summary of the method: as §4; remark: listed apart in the source
Rattus norvegicus [16] = species: Rattus norvegicus; assay: Low dose of compound giving significant reduction and increase in motor activity without pretreatment was determined; motor activity 32% of control was observed at the lowest dose; format: functional; summary of the method: as §3
Rattus norvegicus [17] = assay: Half-maximal decrease of DOPA accumulation (no reserpine pretreatment) in the limbic system of rat brain at dose 0.83 uM/kg; format: functional; set-up: scale not given: the % may be the effect or the level left; summary of the method: as §1
Rattus norvegicus [18] = assay: Half-maximal decrease of DOPA accumulation (no reserpine pretreatment) in the striatum of rat brain at dose 227 uM/kg; format: functional; set-up: scale not given: the % may be the effect or the level left; summary of the method: as §1
Rattus norvegicus [19] = species: Rattus norvegicus; assay: High dose of compound giving significant reduction and increase in motor activity without pretreatment was determined; motor activity 55% of control was observed at the highest dose; format: functional; summary of the method: as §3
Rattus norvegicus [20] = assay: Reduction of DOPA accumulation upon reserpine pretreatment in the limbic system of rat brain at a dose of 100 umol/kg; format: functional
Summary of the method: (§5)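 Test drug dissolved in saline, injected sc in the neck. 30 min later, NSD 1015 100 mg/kg given. Dopa measured in brain portions (limbic, striatal) and expressed as percent reduction from control levels. Student's t test used for statistics.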

Rattus norvegicus [21] = assay: Reduction of DOPA accumulation upon reserpine pretreatment in the corpus striatum of rat brain at a dose of 100 umol/kg; format: functional; summary of the method: as §5
Rattus norvegicus [22] = assay: Half-maximal decrease of DOPA accumulation (no reserpine pretreatment) in the limbic system of rat brain at dose 227 uM/kg; format: functional; set-up: scale not given: the % may be the effect or the level left; summary of the method: as §1
Rattus norvegicus [23] = species: Rattus norvegicus; assay: […] without pretreatment was determined; motor activity 137% of control was observed at the highest dose; format: functional
Rattus norvegicus [24] = assay: Half-maximal decrease of DOPA accumulation (no reserpine pretreatment) in the limbic system of rat brain at dose 0.98 uM/kg; format: functional; set-up: scale not given: the % may be the effect or the level left; summary of the method: as §1
Rattus norvegicus [25] = assay: Motor activity with reserpine pretreatment at dose 3.3 uM/kg; format: functional
Rattus norvegicus [26] = species: Rattus norvegicus; assay: Low dose of compound giving significant reduction and increase in motor activity without pretreatment was determined; motor activity 41% of control was observed at the lowest dose; format: functional; summary of the method: as §3
Rattus norvegicus [27] = assay: Half-maximal decrease of DOPA accumulation (no reserpine pretreatment) in the striatum of rat brain at dose 0.24 uM/kg; format: functional; set-up: scale not given: the % may be the effect or the level left; summary of the method: as §1
Rattus norvegicus [28] = assay: Motor activity with reserpine pretreatment at dose 14 umol/kg; format: functional
Rattus norvegicus [29] = species: Rattus norvegicus; assay: Low dose of compound giving significant reduction and increase in motor activity without pretreatment was determined; motor activity 53% of control was observed at the lowest dose; format: functional; summary of the method: as §3
Rattus norvegicus [30] = assay: Half-maximal decrease of DOPA accumulation (no reserpine pretreatment) in the limbic system of rat brain at dose 3.9 uM/kg; format: functional; set-up: scale not given: the % may be the effect or the level left; summary of the method: as §1
Rattus norvegicus [31] = assay: Half-maximal decrease of DOPA accumulation (no reserpine pretreatment) in the striatum of rat brain at dose 0.98 uM/kg; format: functional; set-up: scale not given: the % may be the effect or the level left; summary of the method: as §1
Rattus norvegicus [32] = species: Rattus norvegicus; assay: High dose of compound giving significant reduction and increase in motor activity without pretreatment was determined; motor activity 92% of control was observed at the highest dose; format: functional; summary of the method: as §3
Rattus norvegicus [33] = assay: Half-maximal decrease of DOPA accumulation (no reserpine pretreatment) in the striatum of rat brain at dose 3.7 uM/kg; format: functional; set-up: scale not given: the % may be the effect or the level left; summary of the method: as §1
Rattus norvegicus [34] = assay: Half-maximal decrease of DOPA accumulation (no reserpine pretreatment) in the limbic system of rat brain at dose 3.7 uM/kg; format: functional; set-up: scale not given: the % may be the effect or the level left; summary of the method: as §1
Rattus norvegicus [35] = species: Rattus norvegicus; assay: Low dose of compound giving significant reduction and increase in motor activity without pretreatment was determined; motor activity 58% of control was observed at the lowest dose; format: functional; summary of the method: as §3
Rattus norvegicus [36] = assay: Motor activity with reserpine pretreatment at dose 100 uM/kg; format: functional
Rattus norvegicus [37] = species: Rattus norvegicus; assay: […] without pretreatment was determined; motor activity 40% of control was observed at the highest dose; format: functional
Rattus norvegicus [38] = assay: Motor activity with reserpine pretreatment at dose 213 uM/kg; format: functional
Rattus norvegicus [39] = assay: Half-maximal decrease of DOPA accumulation (no reserpine pretreatment) in the limbic system of rat brain at dose 213 uM/kg; format: functional; set-up: scale not given: the % may be the effect or the level left; summary of the method: as §1
Rattus norvegicus [40] = species: Rattus norvegicus; assay: Low dose of compound giving significant reduction and increase in motor activity without pretreatment was determined; motor activity 74% of control was observed at the lowest dose; format: functional; summary of the method: as §3
Rattus norvegicus [41] = assay: Half-maximal decrease of DOPA accumulation (no reserpine pretreatment) in the striatum of rat brain at dose 27 uM/kg; format: functional; set-up: scale not given: the % may be the effect or the level left; summary of the method: as §1
Rattus norvegicus [42] = assay: Motor activity with reserpine pretreatment at dose 133 umol/kg; format: functional

SMILES: Oc1cccc([C@@H]2CCCN(CCc3ccccc3)C2)c1
- Accumulated counts (Rattus norvegicus [1]): 71
- ED50 (Rattus norvegicus [2]): 0.13 µmol/kg

SMILES: Oc1cccc([C@H]2CCCNC2)c1
- ED50 (Rattus norvegicus [2]): 14 µmol/kg
- Accumulated counts (Rattus norvegicus [3]): 47

SMILES: CN1CCc2cccc3c2[C@H]1Cc1ccc(O)c(O)c1-3 [APOMORPHINE]
- ED50 (Rattus norvegicus [2]): 0.22 µmol/kg
- ED50 (Rattus norvegicus [4]): 0.19 µmol/kg

SMILES: CCCN1CCC[C@H](c2cccc(O)c2)C1
- Control (Rattus norvegicus [5]): 86%
- Accumulated counts (Rattus norvegicus [6]): 78
- Level (Rattus norvegicus [7]): 59
- Dose (Rattus norvegicus [8]): 213 µM/kg
- Level (Rattus norvegicus [9]): 45
- Dose (Rattus norvegicus [10]): 1.6 µM/kg
- Level (Rattus norvegicus [11]): 63
- ED50 (Rattus norvegicus [2]): 1.3 µmol/kg
- Level (Rattus norvegicus [12]): 52
- Control (Rattus norvegicus [13]): 81%

SMILES: CCCCN1CCC[C@@H](c2cccc(O)c2)C1
- Accumulated counts (Rattus norvegicus [14]): 63
- Level (Rattus norvegicus [15]): 91
- Level (Rattus norvegicus [9]): 142
- Dose (Rattus norvegicus [16]): 3.7 µM/kg
- Control (Rattus norvegicus [17]): 84%
- Level (Rattus norvegicus [11]): 118
- ED50 (Rattus norvegicus [2]): 0.77 µmol/kg
- Level (Rattus norvegicus [12]): 103

SMILES: Oc1cccc([C@@H]2CCCNC2)c1
- Control (Rattus norvegicus [18]): 44%
- Dose (Rattus norvegicus [19]): 227 µM/kg
- Reduction (Rattus norvegicus [20]): 19%
- Reduction (Rattus norvegicus [21]): 26%
- Control (Rattus norvegicus [22]): 50%

SMILES: CC(C)N1CCC[C@@H](c2cccc(O)c2)C1
- Level (Rattus norvegicus [15]): 60
- Dose (Rattus norvegicus [23]): 13 µM/kg
- Level (Rattus norvegicus [9]): 68
- Control (Rattus norvegicus [24]): 74%
- Level (Rattus norvegicus [11]): 81
- Accumulated counts (Rattus norvegicus [25]): 38
- ED50 (Rattus norvegicus [2]): 0.45 µmol/kg
- Level (Rattus norvegicus [12]): 51
- Dose (Rattus norvegicus [26]): 0.2 µM/kg
- Control (Rattus norvegicus [27]): 76%

SMILES: Oc1cccc([C@H]2CCCN(CCc3ccccc3)C2)c1
- Accumulated counts (Rattus norvegicus [28]): 26
- ED50 (Rattus norvegicus [2]): 6.9 µmol/kg

SMILES: CC(C)N1CCC[C@H](c2cccc(O)c2)C1
- Dose (Rattus norvegicus [29]): 0.2 µM/kg
- Control (Rattus norvegicus [30]): 77%
- Accumulated counts (Rattus norvegicus [14]): 49
- Control (Rattus norvegicus [31]): 85%
- Level (Rattus norvegicus [7]): 70
- Level (Rattus norvegicus [9]): 89
- Level (Rattus norvegicus [11]): 74
- ED50 (Rattus norvegicus [2]): 13 µmol/kg
- Level (Rattus norvegicus [12]): 80

SMILES: CCCCN1CCC[C@H](c2cccc(O)c2)C1
- Dose (Rattus norvegicus [32]): 53 µM/kg
- Accumulated counts (Rattus norvegicus [14]): 180
- Level (Rattus norvegicus [15]): 55
- Control (Rattus norvegicus [33]): 76%
- Level (Rattus norvegicus [9]): 52
- Level (Rattus norvegicus [11]): 58
- ED50 (Rattus norvegicus [2]): 2.2 µmol/kg
- Control (Rattus norvegicus [34]): 72%
- Level (Rattus norvegicus [12]): 52
- ED50 (Rattus norvegicus [4]): 2.3 µmol/kg
- Dose (Rattus norvegicus [35]): 3.7 µM/kg

SMILES: CN1CCC[C@@H](c2cccc(O)c2)C1
- Control (Rattus norvegicus [18]): 51%
- Accumulated counts (Rattus norvegicus [36]): 36
- Control (Rattus norvegicus [22]): 48%
- ED50 (Rattus norvegicus [2]): 10 µmol/kg
- Dose (Rattus norvegicus [37]): 227 µM/kg

SMILES: CCCN1CCC[C@@H](c2cccc(O)c2)C1 [PRECLAMOL]
- Accumulated counts (Rattus norvegicus [38]): 12
- Level (Rattus norvegicus [15]): 114
- Control (Rattus norvegicus [39]): 95%
- Level (Rattus norvegicus [9]): 162
- Level (Rattus norvegicus [11]): 145
- ED50 (Rattus norvegicus [2]): 1.7 µmol/kg
- Level (Rattus norvegicus [12]): 100
- Dose (Rattus norvegicus [37]): 213 µM/kg
- Dose (Rattus norvegicus [40]): 0.8 µM/kg
- Control (Rattus norvegicus [41]): 147%

SMILES: CN1CCC[C@H](c2cccc(O)c2)C1
- ED50 (Rattus norvegicus [2]): 2.9 µmol/kg
- Accumulated counts (Rattus norvegicus [42]): 88
